bCat KO growth = beta-catenin-lacking colon tumor cell growth suppression. HCT116 beta-catenin knockout viability, CellTiter-Glo, 60 h; hits give low values. viability, % at 10 µM. 1.5% of 140,000 active;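 active = viability at or under a set limit, the compound median less 4 SD, cut at about 6% in these data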;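 note: 0% = Hyamine 1622 control at 20 µM and 100% = untreated cell control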
Fibroblast inh = blocks proliferation of human lung fibroblasts; LL 47 human lung fibroblast viability, ATP luminescence; hits give low values; viability, % at 10 µM; 1.1% of 85,000 active; AID 719;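 active = viability at or below 50% in the single dose screen; inactive = viability above 50%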;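 note: compound exposure lasted 72 h before the ATP readout; 100% = median luminescence of untreated cell-only wells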
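material = human LL 47 lung fibroblast cells | dosing = compounds added from tenfold dosing solution, 0.1% DMSO final | timing = overnight cell rest, 72 h compound treatment at 37 °C | measured by = CellTiter-Glo luminescence measuring cellular ATP | evaluation = % viability versus median cells-only luminescence | control set = cell-only wells, no compound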
HCT116 PTEN-null = suppresses growth of cells with PTEN deletion; AID 827; 1.2% of 140,000 active; HCT116 PTEN-null viability, CellTiter-Glo, 60 h; hits give low values; viability, % at 10 µM;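 active = viability at or below a set limit, 4 SD under the median of all tested compounds, cut at about 3.7% in these data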;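 note: PTEN knockout HCT116 line with beta catenin targeted HCT116 as companion control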
HUVEC inhibit = human endothelial cell proliferation inhibition; HUVEC proliferation, CellTiter-Glo luminescence, 72 h; hits give low values; viability, % at 10 µM (by protocol); 1.1% of 86,000 active;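 active = viability at or below 30%; inactive = viability above 30%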;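 note: 100% = median luminescence of DMSO-only cell control wells on each plate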
H69AR inhibit = growth inhibitors of human H69AR lung tumor cells. AID 598. viability, % at 10 µM. H69AR lung tumor viability, ATP luminescence, 72 h; hits give low values. 6% of 85,000 active;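 active = viability at or below 40%; inactive = viability above 40%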;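 note: multidrug resistant small cell line overexpressing MRP-1 efflux transporter; 100% = mean luminescence of untreated control wells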
An asterisk follows results filed as active; x = not tested or not shown. This excerpt belongs to a sample that is enriched for hits.

SMILES | bCat KO growth | Fibroblast inh | HCT116 PTEN-null | HUVEC inhibit | H69AR inhibit
CCCN1C(=O)/C(=C2\SC(N3CCCCC3)=NC2=O)c2ccccc21 | 65.0 | x | 62.1 | 89.3 | 19.2*
Cc1ccc(C(=O)NNC(=O)CSc2nnc(-c3ccccc3)n2Cc2ccccc2)cc1 | 96.3 | x | 97.2 | x | x
CCOc1cc(/C=C(\C#N)C(=O)NCC2CCCO2)ccc1O (configuration not stated) | 88.4 | x | 100.8 | x | x
[O-][N+]1=c2ccc(Nc3ccccc3)cc2=NC12CCCCC2 | 1.6* | 12.9* | 1.1* | 4.6* | 1.2*
Cc1cc(C)n(-c2ccc(Cl)c(C(=O)Nc3cc(C(F)(F)F)ccc3Cl)n2)n1 | 91.1 | x | 84.0 | x | x
CC(C)C(C)NC(=O)CSc1nc2scc(-c3ccco3)c2c(=O)n1-c1ccccc1 (configuration not stated) | 96.6 | 87.9 | 98.2 | 93.9 | 77.9
COc1ccc(NC(=O)Nc2nccs2)cc1 | 45.8 | 85.8 | 53.4 | 57.2 | 20.3*
CCNC(=O)C(=O)NCC1OCCCN1S(=O)(=O)c1cccs1 (configuration not stated) | 91.0 | x | 97.2 | x | x
CC(=O)N1CCc2cc(S(=O)(=O)N3CCOCC3)ccc21 | 91.8 | 106.0 | 95.5 | 102.3 | 94.7
Cn1c(Cc2ccccc2)nnc1SCC(=O)c1ccc(Br)s1 | 100.1 | 93.3 | 90.2 | 97.5 | 93.5
CCN(CC)CCNC(=O)c1c(C)n(-c2ccccc2)c2cc(Br)c(OC)cc12 | 6.2 | 56.0 | 14.0 | 6.1* | 25.4*
CCCC(=Nc1ccc(N)cc1)C1=C(O)C(C(=O)OC)C(C)(C)CC1=O (configuration not stated) | 104.4 | 99.7 | 96.2 | 87.8 | 19.7*
CN(C)CC(C(=O)c1ccccc1)c1ccccc1 (configuration not stated) | 1.4* | 17.3* | 1.0* | 40.6 | 0.1*
CCOC(=O)c1ccccc1NS(=O)(=O)c1ccc(C)cc1 | 22.8 | 87.9 | 21.3 | 73.7 | 10.6*
O=C1c2[nH]nc(-c3ccccc3O)c2C(c2ccccc2)N1Cc1ccco1 (configuration not stated) | 81.1 | 91.0 | 76.1 | 91.1 | x
CC(=O)Nc1nnc(SCc2ccccc2F)s1 | 98.1 | 100.5 | 110.5 | 91.3 | 91.2
Cc1ccc(-c2nnc(-c3ccc(NC(=O)Cc4cccs4)cc3)o2)cc1 | 1.2* | x | 1.4* | x | x
Cc1cc(CCCCCCCCc2cc(C)cc(=O)o2)oc(=O)c1 | 84.2 | x | 88.0 | x | x
CN(C)CCCN(C(=O)CCc1ccccc1)c1nc2ccc(Cl)cc2s1 | 1.5* | x | 1.7* | x | x
Cc1ccc(S(=O)(=O)N2CCN(C(=O)CSc3ncc(C(F)(F)F)cc3Cl)CC2)cc1 | 51.0 | 88.8 | 45.0 | 76.7 | 6.2*
O=C(CCC1CCCCC1)Nc1ccccc1O | 96.5 | 116.5 | 94.0 | 106.6 | 94.9
Cc1cc(=O)oc2cc(OCC(=O)N3c4ccccc4CC3C)ccc12 (configuration not stated) | 18.9 | 62.0 | 18.5 | 56.9 | 23.6*
CCC(=O)Oc1ccc2ccccc2c1CNC(=O)c1ccccc1 | 75.2 | x | 70.7 | x | x
COc1ccccc1C(=O)/C=C/c1ccc(N2CCCCC2)c([N+](=O)[O-])c1 | 1.5* | x | 1.4* | x | x
Cc1cccc(NC(=O)Cn2c(/C=C/c3ccccc3)nc3ccccc32)c1 | 58.2 | x | 58.7 | x | x
SMILES | bCat KO growth | Fibroblast inh | HCT116 PTEN-null | HUVEC inhibit | H69AR inhibit
Clc1ccc(C(c2ccccc2)N2CCNCC2)cc1 (configuration not stated) | 36.5 | 87.8 | 30.4 | 82.8 | 37.2*
O=C(CCN1CCOCC1)c1ccccc1 | 1.2* | 93.4 | 1.0* | 91.5 | 78.8
COc1cc(/C=N/O)cc(Br)c1OCc1ccc(Cl)cc1 | 69.0 | x | 70.8 | x | x
CCOC(=O)c1c(C)nc2sc3c(c2c1-c1ccc(OC)cc1)NC(c1ccc(OC)cc1)NC3=O (configuration not stated) | 95.8 | x | 88.6 | x | x
CN1CCN(CCC(=O)N2c3ccccc3Sc3ccc(Cl)cc32)CC1 | 80.2 | 89.6 | 75.3 | 91.8 | 86.1
CN1C(=O)/C(=C2\SC(N3CCCCCC3)=NC2=O)c2ccccc21 | 65.1 | 86.5 | x | 78.1 | 48.8
O=C(O)/C=C/C(=O)Nc1ccccc1-c1ccccc1 | 100.8 | x | 103.9 | x | x
COC(=O)c1ccc2c(=O)n(CC3CCCO3)c(SCC(=O)Nc3ccccc3Cl)nc2c1 (configuration not stated) | 2.5* | 80.2 | 2.2* | 46.9 | 8.2*
CCOC(=O)Cn1c(=NC(=O)c2nc3ccccc3s2)sc2cc(S(N)(=O)=O)ccc21 | 96.9 | x | 101.9 | x | x
COc1ccccc1N1CCN(CCCNC(=O)Nc2ccccc2C)CC1 | 87.6 | 95.0 | 87.4 | 120.0 | 99.3
CC1CCCCC1n1c(=S)[nH]c2ccccc2c1=O (configuration not stated) | 81.8 | 82.0 | 86.5 | 81.7 | 17.6*
CCCCCCCCCCCCCCCC[n+]1cccc(C(=O)N(CC)CC)c1 | 1.5* | x | 1.5* | x | x
COC(=O)c1ccc2c(=O)n(Cc3ccc4c(c3)OCO4)c(SCC(=O)N3CCCC3)nc2c1 | x | 118.9 | x | 88.4 | 2.5*
CCCCSc1nc(C)cc(SCC(=O)N/N=C/c2cccc(OC)c2O)n1 | 5.3* | x | 4.3 | x | x
CCCCCCC1CCC(C(=O)Nn2c(C)nc3ccccc3c2=O)CC1 (configuration not stated) | 61.9 | 98.2 | 64.9 | 113.3 | 34.8*
CCc1cccc(C)c1NC(=O)CO/N=C(\C)c1cc2ccccc2o1 | 66.2 | x | 66.0 | x | x
N=C1S/C(=C\c2ccc(-c3cccc(Cl)c3)o2)C(=O)N1c1nccs1 | 5.4* | x | 2.9* | x | x
CCCCSc1nnc(-c2ccccc2)c2ccccc12 | 77.4 | x | 81.5 | x | x
CCCc1ccc(-c2cc(NC(=O)CSc3n[nH]c(N)n3)n(-c3ccccc3)n2)cc1 | 59.6 | 94.1 | 45.9 | 16.6* | 16.9*
COCCCN1C(=O)c2[nH]nc(-c3ccccc3O)c2C1c1ccc(Cl)cc1 (configuration not stated) | 42.3 | 88.8 | 36.2 | 89.0 | x
CC1CC(C)(C)CC2(C1)NC(=O)N(CC(=O)NC1CCCc3ccccc31)C2=O (configuration not stated) | 89.4 | x | 82.3 | x | x
COc1cccc2c(=O)c(SC(F)(F)C(F)C(F)(F)F)c(C)[nH]c12 (configuration not stated) | 28.1 | 86.8 | 31.8 | 57.4 | 16.6*
Cc1c(C#N)c(N=CN(C)C)c(C(=O)c2ccc(Br)cc2)n1-c1ccccc1 | 90.1 | 96.9 | 82.8 | 94.5 | 70.2
COCC(C)NC(=O)CCS(=O)(=O)c1nc(-c2ccc(OC)cc2)cc(C(F)(F)F)n1 (configuration not stated) | 91.2 | x | 101.0 | x | x
Cc1ccc(NC(=O)CSCC(=O)N2c3ccccc3CCc3ccccc32)cc1 | 65.9 | x | 67.1 | x | x
SMILES | bCat KO growth | Fibroblast inh | HCT116 PTEN-null | HUVEC inhibit | H69AR inhibit
O=C1c2[nH]nc(-c3ccccc3O)c2C(c2ccccc2F)N1Cc1ccco1 (configuration not stated) | 43.1 | 77.2 | 27.8 | 53.2 | 4.5*
CCCCn1c(N)c(-c2nc3ccccc3o2)c2c([N+](=O)[O-])nn(C)c(=O)c21 | 83.3 | x | 91.6 | x | x
Cc1ccccc1OCc1nnc(SCC(=O)Nc2ccc3c(c2)oc2ccccc23)n1C | 92.4 | 61.1 | 97.7 | 59.8 | 21.1*
Cc1c(C#N)c(N=CN(C)C)c(C(=O)c2ccccc2)n1-c1ccc(Br)cc1 | 60.0 | 82.0 | 62.6 | 88.4 | 19.8*
Nc1nonc1-c1nc2ccccc2n1Cc1ccccc1 | 28.9 | 61.5 | 25.9 | 53.8 | 17.4*
CCOC(=O)c1c(C)[nH]c(C(=O)OCC(=O)Nc2cc(Cl)ccc2OC)c1C | 9.8 | 66.4 | 11.8 | 65.4 | 2.6*

Bioassay records: PubChem, SRMLSC
